Assay outcomes deposited in PubChem BioAssay by several laboratories.
An excerpt weighted towards active compounds, which were near 2.4% of everything screened.
HSV replic up: HSV replication enhancement; 220,000 compounds, 0.005% hits; AID 1956; HSV replication augmentation in cells, fold increase; maximum fold increase; in the data active = maximum fold increase above about 1.5; inconclusive = no clear call, values can overlap the other calls; tested in PC3 cells
MT stabilize HCS: stabilizes microtubules in HeLa cells | HeLa tubulin immunostaining HCS, 24 h; share of cells brighter than vehicle mean+2SD | AID 2205 | % tubulin-high responders, % at 10 µM | 200,000 compounds, 0.83% hits;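 active = plate Z-score above 3 for both tubulin-high and condensed-nucleus cell shares, with cell loss under 80%, at 10 µM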;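 note: anti alpha tubulin signal scored within the nucleus-defined area of each cell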
ROMK mod: modulates human ROMK potassium channel activity; P48048; Tet-inducible ROMK, thallium flux fluorescence; actives lie on both sides; B-score at 10 µM; 130,000 compounds, 2% hits; AID 1918;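 active = signal ratio slope over the read window, or its plate-corrected B-score, at least 3 SD from the plate mean, either direction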;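 note: B-score of the F/F0 ratio slope over 7 to 12 s after thallium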
Target sequence (P48048 whole entry, looked up): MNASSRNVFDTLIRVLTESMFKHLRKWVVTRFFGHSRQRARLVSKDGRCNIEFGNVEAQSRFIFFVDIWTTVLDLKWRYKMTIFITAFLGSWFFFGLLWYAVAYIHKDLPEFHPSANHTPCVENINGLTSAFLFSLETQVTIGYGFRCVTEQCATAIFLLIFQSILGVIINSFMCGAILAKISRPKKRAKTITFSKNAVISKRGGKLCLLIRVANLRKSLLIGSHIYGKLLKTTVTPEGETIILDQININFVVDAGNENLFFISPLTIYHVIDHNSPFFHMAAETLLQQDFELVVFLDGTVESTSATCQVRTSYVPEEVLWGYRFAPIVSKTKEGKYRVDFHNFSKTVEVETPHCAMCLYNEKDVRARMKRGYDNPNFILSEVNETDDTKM
bCat nuc transl: alters nuclear translocation of beta-catenin in HeLa cells; immunofluorescence imaging; nuclear translocation activity, % at 5 µM; 190,000 compounds, 0.3% hits; AID 1665;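 active = nuclear translocation activity above 50% at 5 µM, with a well cell count of 50 or more; inconclusive = wells under 50 cells across six images, flagged as toxic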;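 note: per-cell ratio of nuclear to cytoplasmic median beta-catenin stain intensity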
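Read-out: Nuclear/cytoplasmic beta-catenin signal ratio, % activation | Assay system: Human HeLa cell line | Times: 24 h compound exposure at 37°C, 5% CO2 | Signal: Fluorescence imaging of beta-catenin antibody stain plus DAPI | Dosing: 5 µM primary, 0.02–20 µM confirmation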
Insulin prom inh: TRM-6 insulin promoter activity inhibition | TRM-6 cells (human fetal islet line), insulin promoter-eGFP reporter, imaging; reporter expression induced with tamoxifen | inhibition, % at 2 µM | 130,000 compounds, 0.9% hits;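 active = inhibition above the mean plus 3 SD, with well images judged a real hit on visual review, cut at about 60% in these data, passing the limit was not always enough; inconclusive = inhibition over the cutoff but images rejected on review; inactive = inhibition not above the cutoff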
Hits are given with their value; n = inactive; u = inconclusive; x = no result shown.

SMILES | HSV replic up | MT stabilize HCS | ROMK mod | bCat nuc transl | Insulin prom inh
Cc1ccc(-n2c(=O)c3ccccc3n(CC(=O)NCc3ccco3)c2=O)cc1 | n | n | n | n | 73
O=C(CCN1CCN(c2ccccc2)CC1)NNC(=S)Nc1ccccc1Cl | n | n | n | n | x
Cc1nn(C)c(C)c1NC(=O)c1ccnn1C | n | n | x | n | 72
S=C(Nc1ccc2[nH]ccc2c1)NC1CCCCC1 | n | x | x | n | x
Cc1cccc(C)c1NC(=O)COC(=O)Cc1ccsc1 | n | n | n | n | 67
COc1ccc(S(=O)(=O)NC(CC(=O)NCc2ccco2)c2ccco2)cc1 (stereo unspecified) | n | n | x | x | n
c1ccc(Nc2ncnc3[nH]ncc23)cc1 | n | x | n | n | x
CC(C)(C)NC(=O)COC(=O)c1ccccc1Oc1ccccc1 | n | x | x | n | x
CNC(=S)Nc1sc2c(c1C(=O)OC)CCC2 | n | n | 6.3 | n | x
S=c1[nH]c(-c2ccccc2)cn1/N=C/c1cccc2ccccc12 | n | 18 | n | n | n
CCC1C/C(=C\c2cccnc2)C(=O)/C(=C/c2cccnc2)C1 (stereo unspecified) | n | 45.5 | -4.29 | n | n
CCOCCCNCc1ccc(OC)c(OC)c1 | n | n | x | n | x
CCc1nnc(NC(=O)CCN(c2cc(C)cc(C)c2)S(=O)(=O)c2ccc(Cl)cc2)s1 | n | 19 | x | n | x
CNC(=S)N1N=C(c2ccc(C)cc2)CC1c1cc(OC)ccc1OC (stereo unspecified) | n | 12 | n | n | x
Cc1sc2c(c1C)c(=O)n(-c1cccc(C(F)(F)F)c1)c(=O)n2CC(=O)NCc1ccco1 | n | n | n | n | 69
COc1ccc(N(C(=O)Cc2cccs2)C(C(=O)NC2CCCCC2)c2cccn2C)cc1OC (stereo unspecified) | n | n | -3.89 | n | n
COC(=O)Nc1ccc(S(=O)(=O)Nc2ccc(C)cc2)cc1 | n | n | n | x | n
COc1ccccc1/C=C/C(=O)OCC(=O)Nc1cc(C(F)(F)F)ccc1N1CCOCC1 | n | 19.3 | x | n | x
COc1ccc(S(=O)(=O)C(C#N)c2nc3ccccc3nc2N2CCCC(C)C2)cc1 (stereo unspecified) | 1.6 | n | x | n | n
COc1ccc(-c2nn(-c3ccccc3)cc2/C=N/NC(N)=S)cc1OC | n | 27 | n | x | n
O=C(NC1CC1)c1cc2c(F)cccc2s1 | n | n | n | n | x
CCCCc1nc2ccccc2[nH]1 | n | n | n | n | 89.2
COc1ccccc1C(C)NC(=O)c1ccc(C)o1 (stereo unspecified) | n | 43.7 | n | x | n
Nc1nnnn1/N=C/c1cccc(OCc2ccccc2Cl)c1 | n | n | n | n | n
CN1/C(=C/C=C(/C#N)C(N)=O)C(C)(C)c2ccccc21 | n | 20 | x | x | n
SMILES | HSV replic up | MT stabilize HCS | ROMK mod | bCat nuc transl | Insulin prom inh
COc1ccccc1N1CCN(S(=O)(=O)c2ccccc2)CC1 | n | n | x | n | n
Cc1c(C#N)c(NC(=O)CCl)n(Cc2ccc(F)cc2)c1C | n | n | n | n | x
Cc1cccc(C)c1NC(=O)COC(=O)COc1ccc2c(C)cc(=O)oc2c1 | n | n | n | n | 60
Cc1cccc(C)c1NC(=S)NC(=O)c1ccc(Br)o1 | n | n | 2.11 | n | x
COc1cccc(-c2cc(C(=O)Nc3cccc(O)c3)no2)c1 | n | n | x | n | n
O=C(OCC(=O)N1CCCc2ccccc21)c1ccc(Cl)nc1 | n | n | n | n | 80
Cc1c(C(=O)Nc2ccc(F)cc2)oc2ccc(S(=O)(=O)N3CC(C)CC(C)C3)cc12 (stereo unspecified) | n | n | n | n | 71
CC(=O)O[C@H]1C(=O)[C@@]2(C)[C@H]([C@H](OC(=O)c3ccccc3)[C@]3(O)C[C@H](OC(=O)[C@H](O)C(NC(=O)c4ccccc4)c4ccccc4)C(C)=C1C3(C)C)[C@]1(OC(C)=O)CO[C@@H]1C[C@@H]2O (stereo partly specified) | n | x | x | 69 | x
Cc1cc(NC(=S)N(CCN2CCCCC2)Cc2ccco2)ccc1Cl | n | n | n | n | x
CCn1nnnc1SCC(=O)N1CCOCC1 | n | n | x | n | n
CCCOc1ccccc1C1CC(=O)NC2=C1C(=O)CCC2 (stereo unspecified) | n | n | x | 97 | x
c1ccc(C(c2ccccc2)c2noc(CN3CCC(c4ccncc4)CC3)n2)cc1 | n | n | n | n | x
O=c1[nH]c(-c2cccnc2)nc2sc(-c3ccccc3)cc12 | n | 20.1 | n | 120.3 | x
NNC(=O)c1cccc(O)c1 | n | n | n | n | n
Cc1ccc(C(=O)NNC2CC(=O)N(c3ccc4c(c3)OCCO4)C2=O)cc1 (stereo unspecified) | n | n | n | n | 85
Cc1[nH]n(-c2ccccc2)c(=O)c1C(c1ccc(O)c([N+](=O)[O-])c1)c1c(C)[nH]n(-c2ccccc2)c1=O | n | n | x | x | 77.3
CC1(C)Cc2c(sc3nn[nH]c(=O)c23)CO1 | n | n | x | n | x
N#Cc1cccc(C#N)c1Oc1ccc(N)cc1 | n | x | x | n | x
CCCC(=O)NCCCc1nc2ccccc2[nH]1 | n | n | x | n | x
COc1ccc(N2CCN(C(=O)CN(c3ccc(Br)cc3)S(C)(=O)=O)CC2)cc1 | n | n | n | n | 75.0
CCCCCCN=CC1=C(O)C(C(=O)OC)C(C)(C)CC1=O (stereo unspecified) | n | n | n | x | 93.1
COc1ccc(-c2cc(-c3cccs3)nc(OC)c2C#N)cc1OC | n | 9.6 | x | 50 | x
Cc1ccc(S(=O)(=O)N2CCCCC2)cc1NC(=O)c1ccccn1 | n | x | x | n | x
Cc1cc(C(=O)N/N=C/C=C/c2ccccc2)n[nH]1 | n | x | n | n | x
CCCCCn1nc(C(=O)OCC(=O)c2c(N)n(C)c(=O)n(C)c2=O)c2ccccc2c1=O | n | n | n | n | 71
SMILES | HSV replic up | MT stabilize HCS | ROMK mod | bCat nuc transl | Insulin prom inh
Cc1ccc(C(=O)NCc2ccccc2)c(F)c1F | n | n | x | n | x
Cc1ccc(Cl)cc1N1CCN(C(=O)CN2C(=O)c3cccc4cccc2c34)CC1 | n | n | -2.8 | n | n
Cc1ccc(C(=O)CSc2nnc(-c3cccnc3)n2N)cc1 | n | 30 | x | n | n
CC(C)CNS(=O)(=O)c1ccc(CCC(=O)NCCC2=CCCCC2)cc1 | n | n | n | n | n
CC(C)N1CC=C2C(C#N)=C(N)C(C#N)(C#N)C(c3ccccc3)C2C1 (stereo unspecified) | u | n | -4.2 | x | n
O=C(Cc1cccs1)NNC(=O)c1ccc(F)cc1 | n | n | n | n | n
COc1ccccc1NC(=O)Nc1c(C)n(C)n(-c2ccccc2)c1=O | n | n | n | n | 100
Cc1cccc2c(=O)c(Br)c(C)n(Cc3ccccc3)c12 | n | n | n | n | x
CCCCn1c(N(CCOC(C)=O)C(C)=O)nc2ccccc21 | n | n | n | x | 89
CC1(C)C/C(=N\NC(=S)Nc2ccccc2F)c2cc(O)ccc2O1 | n | n | n | n | x
C[C@@H]1CC=C[C@H]2[C@H]1C(=O)N(Cc1ccccc1)[C@H]2c1ccc(/C=C/c2ccccc2)cc1F | n | x | x | n | x
CCN(CC)c1nc(C#N)cc(-c2ccc(OC)cc2)n1 | n | 63.2 | n | n | n
C=CCNc1nnc(Sc2ncccc2[N+](=O)[O-])s1 | x | n | n | n | 93
CCOc1ccc(N(CC(=O)N/N=C/c2ccc(OC(C)C)cc2)S(C)(=O)=O)cc1 | n | n | n | n | n
O=C(/C=C/c1ccccc1)Nc1nnc(-c2ccco2)o1 | n | n | n | n | n
Cc1ccc(S(=O)(=O)N2CCN=C2c2ccccc2)cc1C | n | n | n | n | n
O=C(/C=C/c1ccc2c(c1)OCO2)Nc1ccc(Cl)cn1 | n | n | n | n | 72.7
